Bioassay records (PubChem)
Most compounds without a hit are left out; they make up all but 2% or so of the library.
L929 necroptosis: L929 zVAD cell death inhibition | L929 zVAD necroptosis rescue, ATP luminescence, 24 h; with zVAD 60 µM | AID 1377 | viability rescue, % at 10 µM | 220,000 tested, 0.38% active;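 active means activation, scaled between plate controls, above about 75%, limit read from the data; inactive means activation under that limit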;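 further: 0% = zVAD with DMSO and 100% = DMSO alone without zVAD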
Hep lipid drop: hepatic lipid droplet formation modulation. AML12 mouse hepatocytes, oleate lipid droplets, BODIPY imaging. inhibition, % at 6.5 µM. AID 1656. 240,000 tested, 0.4% active;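 active means lipid droplet intensity inhibited by at least 50%, with more than 500 cells counted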
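Assay system: AML12 hepatocytes (mouse) / Also added: 100 µM oleic acid challenge / Times: overnight treatment with compound plus oleate / Detection: high-content imaging of BODIPY-stained droplets and DAPI nuclei / Evaluation: % inhibition of lipid droplet signal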
Tb hexokinase: blocks Trypanosoma brucei hexokinase 1 activity | 220,000 tested, 0.11% active | recombinant TbHK1, G6PDH-coupled NADH A340 | inhibition, % at 10 µM;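 active means inhibition of 50% or more in the single-dose primary screen; inactive means inhibition below 50%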
RBBP9 inhibitor: human RBBP9 hydrolase inhibition; O75884; recombinant RBBP9, FP-Rh probe fluorescence polarization; inhibition, % at 7.94 µM; 220,000 tested, 0.2% active; AID 1515;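 active means inhibition above the campaign mean of all tested compounds plus 3 SD, cut at about 14% in these data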;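 further: plate controls were DMSO wells with RBBP9 for no effect and wells lacking RBBP9 protein for full effect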
Target sequence (O75884 whole entry, looked up): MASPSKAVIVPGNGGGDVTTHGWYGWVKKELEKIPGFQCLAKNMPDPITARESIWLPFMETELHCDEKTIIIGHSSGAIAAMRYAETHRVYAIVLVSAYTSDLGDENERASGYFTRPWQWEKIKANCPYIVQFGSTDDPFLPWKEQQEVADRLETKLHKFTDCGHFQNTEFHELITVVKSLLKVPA
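Test system: recombinant human RBBP9. Quantity: 2.5 µM RBBP9 dispensing solution, before mixing. Detection: FP readout at 525/598 nm. Reagent: Serine-hydrolase probe FP-Rh, 375 nM pre-mixing. Measure: % inhibition. Control set: DMSO-treated enzyme wells and wells lacking RBBP9. Buffer or medium: Tris-NaCl-Pluronic buffer, pH 8.0. Times: preincubation 30 min plus labeling 45 min at 25 °C.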
PfM18AAP inh-1: PfM18AAP enzyme inhibition. 290,000 tested, 1.2% active. inhibition, % at 7.35 µM. recombinant PfM18AAP, H-Glu-NHMec fluorogenic cleavage;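 active means inhibition above the campaign mean inhibition over all tested compounds plus 3 SD, cut at about 28% in these data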;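 further: 0% = plate median of test compound wells and 100% = 2 mM ZnCl2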
TNF death inh: blocks TNF-alpha induced death of Jurkat FADD-/- cells; Jurkat FADD-/- TNF necroptosis rescue, ATP luminescence, 24 h; 0 = TNF only, 100 = no-TNF cells; activation (protection from cell death), % at 10 µM; 220,000 tested, 0.068% active; AID 463075;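 active means activation, meaning protection from cell death, of at least 50% relative to plate controls; inactive means activation below 50%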;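 further: necroptosis triggered by 40 ng/mL TNF-alpha added together with compound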
PfM18AAP inh-2: PfM18AAP inhibition, confirmation | shares compounds with PfM18AAP inh-1 | 2,400 tested, 28% active | inhibition, % at 7.35 µM | recombinant PfM18AAP, H-Glu-NHMec fluorogenic cleavage;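 active means mean inhibition over replicate wells above the hit cutoff set for the earlier primary screen, cut at about 29% in these data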;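 further: 0% = median of test compound wells and 100% = 2 mM ZnCl2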
CTSL1 counter: Cathepsin L (human) inhibition, confirmation | 2,400 tested, under 10 active | inhibition, % at 5.96 µM | purified cathepsin L1, Z-Leu-Arg-MCA fluorescence | shares compounds with PfM18AAP inh-1 | AID 2178;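 active means average inhibition across replicates above the hit cutoff set in the earlier primary screen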;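 further: 0% = median of test compound wells and 100% = Z-Phe-Ala-diazomethylketone 1 µM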
Target sequence (P07711 whole entry, looked up): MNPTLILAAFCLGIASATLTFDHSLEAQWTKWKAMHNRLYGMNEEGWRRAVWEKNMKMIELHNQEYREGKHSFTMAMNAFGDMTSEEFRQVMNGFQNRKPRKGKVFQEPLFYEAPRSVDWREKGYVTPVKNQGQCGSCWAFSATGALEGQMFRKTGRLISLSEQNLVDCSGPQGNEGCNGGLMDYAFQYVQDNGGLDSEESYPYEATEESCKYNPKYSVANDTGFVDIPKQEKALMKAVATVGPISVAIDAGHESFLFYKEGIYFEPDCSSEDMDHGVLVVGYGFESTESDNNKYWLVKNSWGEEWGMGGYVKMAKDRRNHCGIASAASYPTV
An asterisk follows results filed as active; nt = not tested or not shown.

SMILES	L929 necroptosis	Hep lipid drop	Tb hexokinase	RBBP9 inhibitor	PfM18AAP inh-1	TNF death inh	PfM18AAP inh-2	CTSL1 counter
O=C(CSc1nnc(-c2ccncc2)o1)N1CCc2ccccc2C1	3	43	3	-8	3	-1	nt	nt
Nc1nc(Sc2ccc(C(F)(F)F)cc2[N+](=O)[O-])n[nH]1	0	8	-5	3	63*	0	56*	-6
O=C(O)Cc1c[nH]c2cccc(O)c12	0	14	-2	-2	44*	-1	0	-6
CN(/N=C/c1cc(Cl)ccc1O)C1=NS(=O)(=O)c2ccccc21	nt	10	nt	nt	-14	nt	nt	nt
Cc1ccc(O)c(NC(=O)/C=C/C(=O)O)c1	0	-7	-6	8	33*	0	-22	4
O=C(O)c1ccc(-n2c(O)c(C=C3N=c4ccccc4=N3)sc2=S)cc1	0	-11	-10	-2	51*	1	-46	1
COc1cc(/C=N/Nc2ccc(Cl)nn2)cc(OC)c1O	nt	-1	nt	nt	39*	nt	28	3
O=C(COc1cccc(C(F)(F)F)c1)N1CCN(c2ccc(O)cc2)CC1	0	-2	-2	-6	33*	-7	-24	4
COc1cccc(OC)c1C(=O)NC(=O)NNc1cc(C(F)(F)F)cc(C)n1	nt	-1	nt	nt	40*	nt	-1	3
N#C/C(=C(/O)CSc1ncn[nH]1)c1nc2ccccc2[nH]1	0	-6	-28	-7	64*	2	9	3
O=C(c1ccccc1)N1CCN(C(=O)c2ccc([N+](=O)[O-])cc2)CC1	0	-6	1	-6	-3	1	nt	nt
O=C(O)c1cccc(NC(=S)N/N=C/c2cccc(O)c2)c1	1	nt	-14	3	50*	0	11	5
Cc1cc(C(=O)N[C@H](c2ccccc2)[C@@]2(C)C[C@@H]2[C@@H](C)C(=O)Nc2ccc3ccccc3c2)no1	1	-32	-3	-13	3	2	nt	nt
C/C(=N\O)C(=O)NCCN(C)C	0	15	-2	3	2	0	nt	nt
COC(=O)N1C(=O)[C@](Cc2ccccc2)(c2ccccc2)N1C(=O)OC	nt	1	nt	nt	-2	nt	nt	nt
O=C(Nc1cccc(Cl)c1)N(CCN1CCOCC1)Cc1ccccc1F	0	-15	-7	-4	71*	1	-30	2
CC1OC(OC2C(OC3C(O[C@H]4CC[C@]5(C)C6C=C[C@]78OC[C@@]9(CC[C@@H](C)[C@H](C)C97)[C@H](O)C[C@@]8(C)[C@]6(C)CC[C@H]5C4(C)C)OC(C)C(O)C3O)OC(CO)C(O)C2O)C(O)C(O)C1O (stereo partly specified)	-1	18	-25	nt	nt	-18	nt	nt
Cc1cccc(N=Nc2cnc(N)s2)c1	0	-3	-7	-6	12	-3	nt	nt
Cc1ccc(S(=O)(=O)NC(=O)Nc2ccc(N(C)C)cc2)cc1	nt	0	nt	nt	43*	nt	-26	4
Cc1ccc([N+](=O)[O-])cc1S(=O)(=O)Nc1ccc(O)c(Sc2ncn[nH]2)c1	nt	24	nt	nt	54*	nt	38*	-4
CCOC(=O)N1CCc2c(sc(NC(=O)CN3CCOCC3)c2C#N)C1	0	-14	-12	0	-7	3	nt	nt
CCCCN1C(=O)c2ccc(C(=O)NC3=NCCS3)cc2C1=O	-1	-4	4	4	-3	1	nt	nt
COc1cccc(CC(=O)Nc2ccc(S(=O)(=O)Nc3nc(C)cc(C)n3)cc2)c1	3	10	-8	-3	-14	2	nt	nt
CCOC(=O)N/N=C/c1ccccc1F	0	nt	-1	0	0	-3	nt	nt
COc1cccc(NC(=O)CN(C)S(=O)(=O)c2ccc3[nH]c(=O)oc3c2)c1	nt	-32	nt	nt	12	nt	nt	nt
SMILES	L929 necroptosis	Hep lipid drop	Tb hexokinase	RBBP9 inhibitor	PfM18AAP inh-1	TNF death inh	PfM18AAP inh-2	CTSL1 counter
COc1cccc(C2C(C(=O)c3cccs3)=C(O)C(=O)N2c2cc(C)on2)c1 (stereo unspecified)	2	nt	-28	0	35*	-1	-36	2
CN=c1scc(-c2ccc([N+](=O)[O-])cc2)n1/N=C/c1ccco1	2	-2	-16	0	8	-1	nt	nt
CCOC(=O)c1c(-c2ccc(OC)cc2)csc1/N=C/C1=C(O)CCCC1=O	0	-16	1	-11	37*	1	-30	4
CC1CCN(C(=O)CSc2nc3[nH]ncc3c(=O)[nH]2)CC1	2	11	-4	-1	33*	0	-26	-7
CC(C)(C)c1ccc(-c2nnc(SCC(=O)NC3CCS(=O)(=O)C3)n2N)cc1 (stereo unspecified)	3	-4	1	-1	7	2	nt	nt
Cc1ccc(NC(=O)Nc2ccc3c(c2)CCC3)cc1C	nt	-12	nt	nt	3	nt	nt	nt
COc1ccc(CN2CN(c3ccc(Cl)cc3)C(=O)N(n3cnnc3)C2)cc1	0	nt	1	-3	51*	0	40*	-2
COc1ccc2sc(NC(C)=O)nc2c1	57	4	7	-5	1	0	nt	nt
CCOC(=O)/C(=C\C=C1/Sc2ccccc2N1CC)C(C)=O	2	-7	27	6	45*	0	-20	8
CCOC(=O)CSc1nc2ccc(N3CCOCC3)cc2c(=O)n1Cc1ccc2c(c1)OCO2	0	-9	-8	-1	37*	2	-17	-2
Cc1nnc(SCC(=O)NC(C)c2ccccc2)[nH]c1=O (stereo unspecified)	2	8	5	-7	-5	1	nt	nt
COc1ccc(CCNCc2ccccc2N2CCCC2)cc1	nt	-35	nt	nt	3	nt	nt	nt
Cc1ccc(COC(=O)NCc2cccnc2)cc1	nt	-7	nt	nt	-13	nt	nt	nt
FC(F)(F)c1ccccc1NC(=S)Nn1cnnc1	nt	0	nt	nt	75*	nt	56*	-2
O=C(Nc1ccc(F)cc1)Nn1cnnc1	nt	13	nt	nt	58*	nt	46*	-4
N#CC[C@H](Cc1ccccc1)N1CCN(Cc2ccccc2)CCC1=O	nt	-6	nt	nt	6	nt	nt	nt
O=C(O)Cc1ccc2ocnc2c1	0	nt	0	-6	45*	-3	6	1
C(=C\c1ccco1)/C=N/n1cnnc1	2	nt	-87	-10	58*	1	-6	1
O=C(CSc1nnc(NC(=O)C2CC(=O)N(c3ccccc3)C2)s1)NCc1ccco1 (stereo unspecified)	nt	-11	nt	nt	16	nt	nt	nt
COc1ccc(N2C(=O)C3C(c4ccc(C(=O)O)cc4)NC(Cc4ccccc4)(C(=O)O)C3C2=O)c([N+](=O)[O-])c1 (stereo unspecified)	1	2	-7	-4	22	0	nt	nt
Cc1nnc(SCc2cc(=O)[nH]c(=S)[nH]2)s1	-1	3	-1	-4	47*	0	16	1
